# In article PMC2932756 (Chemico-biological interactions, 2010):
# Experiments:
# [1] = test system: SK-MEL-28 melanoma cells; assay: MTT cell viability assay, IC50; assay type: cell-based, human
# [2] = test system: tyrosinase; assay: Tyrosinase mediated GSH depletion assay; assay type: biochemical, Mushroom; conditions: for Tyrosinase GSH depletion (2 h): 100 μM phenolic agent, 200 μM GSH, tyrosinase/O2, 37 °C
# [3] = Partition coefficient, distribution coefficient and water solubility
# [4] = no reference given; cited from earlier work
# [5] = test system: tyrosinase; assay: Rate of AA and NADH oxidation by tyrosinase/O2; assay type: biochemical, Mushroom
# [6] = target: T1, horseradish peroxidase (HRP) (Armoracia rusticana, UniProt P00433); assay: Rate of AA and NADH oxidation by HRP/H2O2; assay type: biochemical
# T1 sequence (P00433 31-338 limits assumed): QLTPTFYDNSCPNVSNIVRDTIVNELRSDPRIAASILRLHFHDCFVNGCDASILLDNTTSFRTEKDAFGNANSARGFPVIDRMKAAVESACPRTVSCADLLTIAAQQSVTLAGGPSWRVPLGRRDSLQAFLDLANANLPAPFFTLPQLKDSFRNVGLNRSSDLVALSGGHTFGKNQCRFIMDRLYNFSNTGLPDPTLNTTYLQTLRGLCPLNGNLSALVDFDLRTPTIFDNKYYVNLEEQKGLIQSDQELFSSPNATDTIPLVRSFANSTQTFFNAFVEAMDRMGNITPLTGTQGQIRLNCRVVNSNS
# [7] = test system: B16-F0 melanoma cells; assay: MTT cell viability assay, B16-F0; assay type: cell-based, murine; conditions: CAPE 15 μM, 48 h
# Procedure, shortened: (§1)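 24-well plates, 40,000 cells/well (SK-MEL-5 4,000/well) in 400 μL medium with 10% FBS, 24 h adhesion. Media: MEM Alpha for SK-MEL-5, MeWo and C32; DMEM for B16-F0 and B16-F10; McCoy's 5A for Saos-2; Leibovitz's L-15 for SW-620; RPMI for PC-3. Test compound 15 μM for 48 h; MTT 4 h, DMSO solubilisation for 2 h in the dark, A570. Viability relative to each line's untreated control.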
# [8] = test system: B16-F10 melanoma cells; assay: MTT cell viability assay, B16-F10; assay type: cell-based, murine; conditions: CAPE 15 μM, 48 h
# Procedure, shortened: as §1
# [9] = test system: SK-MEL-5 melanoma cells; assay: MTT cell viability assay, SK-MEL-5; assay type: cell-based, human; conditions: CAPE 15 μM, 48 h
# Procedure, shortened: as §1
# [10] = test system: MeWo melanoma cells; assay: MTT cell viability assay, MeWo; assay type: cell-based, human; conditions: CAPE 15 μM, 48 h
# Procedure, shortened: as §1
# [11] = test system: amelanotic SK-MEL-24 cells; assay: MTT cell viability assay, SK-MEL-24; assay type: cell-based, human; conditions: CAPE 15 μM, 48 h
# [12] = test system: amelanotic C32 cells; assay: MTT cell viability assay, C32; assay type: cell-based, human; conditions: CAPE 15 μM, 48 h
# Procedure, shortened: as §1
# [13] = test system: colorectal adenocarcinoma (SW-620) cells; assay: MTT cell viability assay, SW-620; assay type: cell-based, human; conditions: CAPE 15 μM, 48 h
# Procedure, shortened: as §1
# [14] = test system: osteosarcoma (Saos-2) cells; assay: MTT cell viability assay, Saos-2; assay type: cell-based, human; conditions: CAPE 15 μM, 48 h
# Procedure, shortened: as §1
# [15] = test system: prostate (PC-3) cells; assay: MTT cell viability assay, PC-3; assay type: cell-based, human; conditions: CAPE 15 μM, 48 h
# Procedure, shortened: as §1
# [16] = test system: SK-MEL-28 melanoma cells; assay: MTT assay using biochemical modulators in SK-MEL-28 melanoma cells; assay type: cell-based, human; conditions: 48 h
# Procedure, shortened: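 SK-MEL-28 cells in MEM Alpha with 10% FBS, 40,000/well in 24-well plates, 24 h to adhere. DMSO-dissolved modulators (1-bromoheptane 75 μM, dicoumarol 10 μM, cyclosporin A 15 μM, trifluoperazine 15 μM) added 20 min before test compound. Viability by MTT 48 h after compound addition: 4 h with dye, DMSO solubilisation for 2 h in the dark, A570.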
# [17] = test system: SK-MEL-28 cells; assay: MTT assay in tyrosinase shRNA transfected SK-MEL-28 cells; assay type: cell-based, human; conditions: CAPE 15 μM, 48 h
# Procedure, shortened: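 SK-MEL-28 cells seeded at 160,000/well in 6-well plates; after 24 h transfected with tyrosinase shRNA clone (FuGENE6). 24 h later, untransfected, tyrosinase-shRNA and non-specific shRNA cells given test compound 15 μM for a further 48 h. Viability by MTT: 4 h with dye, DMSO solubilisation for 2 h at room temperature in the dark, A570. Three experiments averaged.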
# [18] = test system: melanocytic SK-MEL-28 melanoma cells; assay: Reactive oxygen species; assay type: cell-based, human
# Procedure, shortened: (§2)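 Cells seeded at 40,000/well in black 96-well plates, 24 h at 37 °C. Medium replaced with 2′,7′-dichlorofluorescein diacetate, then test compound added; fluorescence read from the moment of addition (ex 485, em 535 nm). In SK-MEL-28 only: dicoumarol 10 μM, 1-bromoheptane 75 μM, cyclosporin A 15 μM or trifluoperazine 15 μM included. Six replicates averaged.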
# [19] = test system: amelanotic C32 melanoma cells; assay: Reactive oxygen species; assay type: cell-based, human; conditions: CAPE 15-300 μM
# Procedure, shortened: as §2
# [20] = test system: SK-MEL-28 cells; assay: Mitochondrial membrane potential; assay type: cell-based, human
# Procedure, shortened: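 SK-MEL-28 cells seeded at 160,000/well in 6-well plates in MEM and left overnight; cyclosporin A 15 μM or ethylenediamine 1 mM added 24 h before test compound (15-50 μM; controls 1% DMSO). After 48 h, TMRM added for 30 min at 37 °C in the dark. Cells detached with versene, pelleted, resuspended in PBS. Flow cytometry on 10,000 events; arithmetic mean fluorescence, triplicates.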
# [21] = test system: SK-MEL-28 melanoma cells; assay: Apoptosis assay; assay type: cell-based, human; conditions: CAPE 15 μM, 48 h
# Procedure, shortened: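 SK-MEL-28 cells seeded at 160,000/well in 6-well plates in MEM and left overnight to attach; some wells transfected with tyrosinase shRNA3 or non-specific shRNA for 24 h. Treated with test compound 15 μM (controls 1% DMSO) for 48 h. Cells detached with versene, washed in PBS, pelleted, stained with annexin V-FITC plus PI in binding buffer for 15 min. Flow cytometry on 10,000 events; annexin+ cells (PI− or PI+) counted apoptotic; triplicates.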
# [22] = test system: melanocytic SK-MEL-28 cells; assay: Intracellular GSH measurement, SK-MEL-28; assay type: cell-based, human; conditions: 2 h
# Procedure, shortened: (§3)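 Cells from 90-95% confluent cultures seeded at 1 million cells/mL in MEM Alpha with 10% FBS in 24-well plates, 3 h at 37 °C, then given 1 mL medium with test compound (15-200 μM) for 1, 2 or 3 h. Detached with trypsin-EDTA, lysed with 3% sulphosalicylic acid, spun at 14,000 rpm and 4 °C for 10 min; supernatant diluted 10-fold. GSH by DTNB/NADPH (0.3 mM)/GSSG reductase recycling, A405 every 30 s over 4 min.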
# [23] = test system: amelanotic C32 melanoma cells; assay: Intracellular GSH measurement, C32; assay type: cell-based, human; conditions: 2 h
# Procedure, shortened: as §3
# [24] = UV-VIS spectroscopy, stability of CAPE alone in solution; assay type: physicochemical; conditions: CAPE 100 μM alone, phosphate buffer pH 7.4
# Procedure, shortened: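 Test compound 100 μM alone in 0.1 M phosphate buffer, pH 7.4, containing 1 mM DETAPAC; UV-visible spectrum recorded as the no-enzyme control for spectra of enzymatic oxidation, which were taken every two minutes.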
# [25] = test system: SV40 transformed keratinocytes; conditions: read-out: IC50, inhibition of proliferation; 48 h; cited from earlier work
# [26] = test system: oral cancer cells; conditions: read-out: IC50, cytotoxicity; 48 h; cited from earlier work
# [27] = test system: human leukemia HL-60 cells; conditions: read-out: IC50, growth arrest; 48 h; cited from earlier work
# [28] = test system: CYP2E1 induced rat liver microsomes; assay: GSH depletion by rat liver P450 microsomal preparation/NADPH/O2; conditions: CYP2E1 pyrazole induced microsomes, 2 h incubation
smiles,measurement,setting,value
"O=C(O)C=Cc1ccc(O)cc1 [4-HCA, 4-hydroxycinnamic acid]",LD50 (day 2) SK-MEL-28,"[1]; MTT assay, 48 h incubation",4.4 mM
same,Tyrosinase GSH depletion (2 h),[2],16±3%
"O=C(O)CCc1ccc(O)cc1 [4-HPP, 4-hydroxypropionic acid]",LD50 (day 2) SK-MEL-28,"[1]; MTT assay, 48 h incubation",1.5 mM
same,Tyrosinase GSH depletion (2 h),[2],42±2%
"O=C(O)/C=C/c1ccc(O)c(O)c1 [CA, caffeic acid]",LD50 (day 2) SK-MEL-28,"[1]; MTT assay, 48 h incubation",2.3 mM
same,Tyrosinase GSH depletion (2 h),[2],200±6%
same,water solubility relative to CAPE,[3]; from LogW,45 fold
same,ionized at physiological pH,[3]; pH 7.4,more than 99%
same,pKa value of the carboxylic moiety,[4],4.62
"O=C(/C=C/c1ccc(O)c(O)c1)OCCc1ccccc1 [CAPE, Caffeic Acid Phenylethyl Ester]",LD50 (day 2) SK-MEL-28 / IC50 (48 h),"[1]; MTT assay, 48 h incubation",15 µM
same,"toxicity relative to caffeic acid, based on IC50 (48 h)",[1]; SK-MEL-28,153 fold
same,Tyrosinase GSH depletion (2 h),[2],82±6%
same,"GSH depleted per mole of CAPE, tyrosinase/O2",[2]; 2 h incubation,0.8 mole GSH per mole of CAPE
same,ionized at physiological pH,[3]; pH 7.4,not significantly ionized
same,lipid solubility relative to caffeic acid (antilog LogD),[3]; pH 7.4,"40,000 fold"
same,Rate of NADH oxidation by tyrosinase/O2,"[5]; CAPE 100 μM, tyrosinase 5 U/mL, NADH 200 μM, pH 7.4",10 nM (AA and NADH depletion)/CAPE (μM)/tyrosinase (U/mL)/min
same,Rate of NADH oxidation by tyrosinase/O2 in the presence of GSH,[5]; with GSH 200 μM,0.08 nM GSH depletion/CAPE (μM)/tyrosinase (U/mL)/min
same,Rate of NADH oxidation by HRP/H2O2,"[6]; HRP 2 μM, H2O2 100 μM",867 μM (AA and NADH depletion)/CAPE (μM)/HRP (μM)/min
same,Rate of AA oxidation by HRP/H2O2 in the presence of GSH,[6]; with GSH,10 μM GSH depletion/CAPE (μM)/HRP (μM)/min
same,Rate of NADH oxidation by HRP/H2O2 in the presence of GSH,[6]; with GSH,5 μM GSH depletion/CAPE (μM)/HRP (μM)/min
same,cell viability,[7],58±6%
same,cell viability,[8],60±4%
same,cell viability,[9],57±3%
same,cell viability,[10],51±6%
same,cell viability,[11],81±7%
same,cell viability,[12],86±4%
same,cell viability,[13],89±3%
same,cell viability,[14],90±6%
same,cell viability,[15],88±3%
same,increase of CAPE toxicity by 1-bromoheptane (BH),[16]; CAPE 7.5 μM + BH 75 μM,26%
same,enhancement of CAPE toxicity by dicoumarol,[16]; CAPE 7.5 μM + dicoumarol 10 μM,39%
same,"viability, CAPE incubated alone",[16]; CAPE 30 μM,23±2%
same,"cell viability, tyrosinase shRNA transfected cells",[17],87±5%
same,"cell viability, untransfected cells",[17],43±6%
same,"ROS formation, CAPE + BH",[18]; BH 75 μM,11±2 fold
same,"ROS formation, CAPE + TF","[18]; CAPE 15 μM + TF 15 μM, 40 min",5±1 fold
same,"ROS formation, CAPE alone","[18]; CAPE 15 μM, 40 min",8±1 fold
same,ROS formation,"[18]; CAPE 15-300 μM, various time points",concentration- and time-dependent escalation in ROS formation
same,"ROS formation, CAPE + CS",[18]; CS 15 μM,4±1 fold
same,"ROS formation, CAPE + DC",[18]; DC 10 μM,12±2 fold
same,ROS formation,[19],no significant ROS was formed
same,decrease in mitochondrial membrane potential,[20]; CAPE 15 μM,17±1%
same,decrease in mitochondrial membrane potential in the presence of CS,[20]; CAPE 15 μM + CS 15 μM,8±1%
same,decrease in mitochondrial membrane potential in the presence of ethylenediamine,[20]; CAPE 15 μM + ethylenediamine 1 mM,4±1%
same,decrease in mitochondrial membrane potential,[20]; CAPE 30 μM,20±2%
same,decrease in mitochondrial membrane potential in the presence of CS,[20]; CAPE 30 μM + CS 15 μM,12±1%
same,decrease in mitochondrial membrane potential in the presence of ethylenediamine,[20]; CAPE 30 μM + ethylenediamine 1 mM,10±1%
same,apoptotic cell death,[21],12.5±0.7%
same,increase in apoptotic cell death in comparison to untreated control cells,[21],2.5 fold
same,intracellular GSH depleted,[22]; CAPE 15 μM,11±4%
same,intracellular GSH depleted,[22]; CAPE 50 μM,19±2%
same,intracellular GSH depleted,[22]; CAPE 100 μM,26±1%
same,intracellular GSH depleted,[22]; CAPE 200 μM,54±1%
same,intracellular GSH depleted,[23]; CAPE 15 μM,3±2%
same,intracellular GSH depleted,[23]; CAPE 50 μM,10±2%
same,intracellular GSH depleted,[23]; CAPE 100 μM,13±3%
same,intracellular GSH depleted,[23]; CAPE 200 μM,24±2%
same,stability of spectrum in solution (auto-oxidation),[24],stable
same,IC50,[25],7 µM
same,IC50,[26],75 µM
same,IC50,[27],2.5 µM
same,"GSH depleted per mole of CAPE, rat liver microsomes",[28],0.5 mole GSH per one mole of CAPE
